Holding throughout (assay type): functional, cell-based
Assay [1] relates to MCF7. Nature of the assay: Cytotoxicity against human MCF7 cells after 48 hrs by MTT assay. To be noted: MCF7, 48 h. The method in brief:
(§1)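 Adherent cells grown in DMEM with 10% FBS at 37 °C under 5% CO2. Cells were seeded in 96-well plates and left 12 h to attach, then exposed in triplicate to a range of compound concentrations for 48 h, with cisplatin as positive control. MTT read-out was absorbance at 570 nm (reference 630 nm). IC50 was derived by the Reed–Muench method.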
On the technique in general: Tetrazolium dyes change colour on reduction, which living cells bring about.

In assay [2] the test system is HeLa. Nature of the assay: Cytotoxicity against human HeLa cells after 48 hrs by MTT assay. The method in brief:
as §1

A short description of assay [3]: Cytotoxicity against human HL60 cells after 48 hrs by MTT assay. To be noted: HL-60, 48 h. The method in brief:
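HL-60 suspension cells were grown in DMEM with 10% FBS at 37 °C under 5% CO2. They were seeded at 1 × 10^5 cells/mL in 96-well plates just before compound addition, then exposed in triplicate to graded concentrations for 48 h, with cisplatin as positive control. MTT absorbance was read at 570 nm against 630 nm reference. IC50 was calculated by the Reed–Muench method.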

Assay [4] in a line: Cytotoxicity against human H460 cells after 48 hrs by MTT assay. To be noted: NCI-H460, 48 h. The method in brief: as §1
The nature of assay [5]: Cytotoxicity against human SMMC-7721 cells after 48 hrs by MTT assay. To be noted: SMMC-7721, 48 h. The method in brief:
as §1

Usually IC50 stands for the concentration needed to halve the response being measured. Lower therefore signals higher potency. For `C[C@H](CC(=O)[C@@H]1OC1(C)C)[C@H]1C(=O)C[C@@]2(C)C3=CC[C@H]4C(C)(C)[C@@H](O[C@@H]5OC[C@@H](O)[C@H](O)[C@H]5O)CC[C@]4(O)CC3=CC[C@]12C`, the IC50 in assay [1], in assay [2], in assay [3], in assay [4] and in assay [5] was more than 10 µM throughout.

With `C[C@@H]1C[C@H]2O[C@@]3(O[C@@H]2C(C)(C)O)[C@H](O)[C@@]2(C)[C@@H]4CC[C@H]5C(C)(C)[C@@H](O[C@@H]6OC[C@@H](O)[C@H](O)[C@H]6O)CC[C@@]56C[C@@]46C[C@@H](O)[C@]2(C)[C@@H]13`, the half-maximal inhibitory concentration (IC50) in assay [1], in assay [2], in assay [3], in assay [4] and in assay [5] was more than 10 µM in each case.

Take `CC(=O)O[C@@H]1C[C@@]23C[C@@]24CC[C@H](O[C@@H]2OC[C@@H](O)[C@H](O)[C@H]2O)C(C)(C)[C@@H]4CC[C@H]3[C@]2(C)C[C@@H]3O[C@](O)(C(=O)C(C)C)C[C@@H](C)[C@@H]3[C@@]12C`: the IC50 in assay [1], in assay [2], in assay [3], in assay [4] and in assay [5] was more than 10 µM throughout.

`C[C@H](CC(=O)[C@H](O)C(C)(C)O)[C@H]1C(=O)C[C@@]2(C)C3=CC[C@H]4C(C)(C)[C@@H](O[C@@H]5OC[C@@H](O)[C@H](O)[C@H]5O)CC[C@]4(O)CC3=CC[C@]12C`: the IC50 in assay [1], in assay [2], in assay [3], in assay [4] and in assay [5] was more than 10 µM in each case.

As for `C[C@H](CC(=O)[C@H](O)C(C)(C)O)[C@H]1C(=O)C[C@@]2(C)C3=CC[C@@H]4C(=CC[C@H](O)C4(C)C)CC3=CC[C@]12C`, the IC50 in assay [1], in assay [2], in assay [3], in assay [4] and in assay [5] was more than 10 µM in each case.

Turning to `C[C@H](CC(=O)[C@@H]1OC1(C)C)[C@H]1C(=O)C[C@@]2(C)C3=CC[C@H]4C(C)(C)[C@@H](O[C@@H]5OC[C@@H](O)[C@H](O)[C@H]5O)CC[C@@]4(O)CC3=CC[C@]12C`, the IC50 in assay [1], in assay [2], in assay [3], in assay [4] and in assay [5] was more than 10 µM each time.

For `CC(=O)O[C@@H]1CO[C@@H](O[C@H]2CC[C@]34C[C@]35CC[C@]3(C)[C@H]6[C@H](C)C[C@H]7O[C@@]6(O[C@@H]7C(C)(C)OC(C)=O)[C@H](O)[C@@]3(C)[C@@H]5CC[C@H]4C2(C)C)[C@H](O)[C@H]1O`, the 50% inhibitory concentration (IC50) in assay [1] is more than 10 µM; in assay [2], more than 10 µM; in assay [3], more than 10 µM; in assay [4], more than 10 µM; in assay [5] it was 6.3 µM.

`CC(=O)O[C@@H]1C[C@@]23C[C@@]24CC[C@H](O[C@@H]2OC[C@@H](O)[C@H](O)[C@H]2O)C(C)(C)[C@@H]4CC[C@H]3[C@]2(C)C[C@@H]3O[C@]4(C[C@@H](C)[C@@H]3[C@@]12C)O[C@H](O)[C@@]1(C)O[C@@H]41` [ACTEIN]: the IC50 in assay [1], in assay [2], in assay [3], in assay [4] and in assay [5] was more than 10 µM throughout.

In the case of `CC(=O)O[C@@H]1C[C@@]23C[C@@]24CC[C@H](O[C@@H]2OC[C@@H](O)[C@H](O)[C@H]2O)C(C)(C)[C@@H]4CC[C@H]3[C@]2(C)C[C@@H]3OC(C(O)C(C)(C)O)=C[C@@H](C)[C@@H]3[C@@]12C` (stereo not given in full), the IC50 in assay [1], in assay [2], in assay [3], in assay [4] and in assay [5] was more than 10 µM each time.

For the compound `CC(=O)O[C@@H]1[C@@H](O)[C@H](O[C@H]2CC[C@]34C[C@]35CC[C@]3(C)[C@H]6[C@H](C)C[C@H]7O[C@@]6(O[C@@H]7C(C)(C)OC(C)=O)[C@H](O)[C@@]3(C)[C@@H]5CC[C@H]4C2(C)C)OC[C@H]1O`, the IC50 in assay [1] is more than 10 µM; in assay [2], more than 10 µM; in assay [3], more than 10 µM; in assay [4] it was more than 10 µM; in assay [5] it was 5.5 µM.

Regarding `C[C@H](CC(=O)[C@H](O)C(C)(C)O)[C@H]1C(=O)C[C@@]2(C)C3=CC[C@H]4C(C)(C)[C@@H](O[C@@H]5OC[C@@H](O)[C@H](O)[C@H]5O)CC[C@@]4(O)CC3=CC[C@]12C`, the IC50 in assay [1], in assay [2], in assay [3], in assay [4] and in assay [5] was more than 10 µM each time.

Take `CC(=O)O[C@@H]1C[C@@]23C[C@@]24CC[C@H](O[C@@H]2OC[C@@H](O)[C@H](O)[C@H]2O)C(C)(C)[C@@H]4CC[C@H]3[C@]2(C)C[C@@H]3O[C@]4(O)[C@H](OC(C)(C)[C@@H]4O)[C@@H](C)[C@@H]3[C@@]12C`: the half-maximal inhibitory concentration (IC50) in assay [1], in assay [2], in assay [3], in assay [4] and in assay [5] was more than 10 µM throughout.

Take `C[C@H](CC(=O)[C@@H](O)C(C)(C)O)[C@H]1C(=O)C[C@@]2(C)C3=CC[C@@H]4C(=CC[C@H](O)C4(C)C)CC3=CC[C@]12C`: the IC50 in assay [1], in assay [2], in assay [3], in assay [4] and in assay [5] was more than 10 µM in each case.

As to `CC(=O)O[C@@H]1C[C@@]23C[C@@]24CC[C@H](O[C@@H]2OC[C@@H](O)[C@H](O)[C@H]2O)C(C)(C)[C@@H]4CC[C@H]3[C@]2(C)[C@@H](O)[C@]34O[C@H](C[C@@H](C)[C@@H]3[C@@]12C)[C@@H](C(C)(C)O)O4`, the half-inhibitory concentration (IC50) in assay [1], in assay [2], in assay [3], in assay [4] and in assay [5] was more than 10 µM each time.

In the case of `C=C(C)[C@@H](O)C(=O)C[C@@H](C)[C@H]1C(=O)C[C@@]2(C)C3=CC[C@H]4C(C)(C)[C@@H](O[C@@H]5OC[C@@H](O)[C@H](O)[C@H]5O)CC[C@@]45C[C@]35[C@@H](O)C[C@]12C`, the IC50 in assay [1], in assay [2], in assay [3], in assay [4] and in assay [5] was more than 10 µM throughout.

In the case of `CC(=O)O[C@@H]1C[C@@]23C[C@@]24CC[C@H](O[C@@H]2OC[C@@H](O)[C@H](O)[C@H]2O)C(C)(C)[C@@H]4CC[C@H]3[C@]2(C)C[C@@H]3O[C@@]4(C[C@@H](C)[C@@H]3[C@@]12C)OC[C@]1(C)O[C@H]41`, the IC50 in assay [1], in assay [2], in assay [3], in assay [4] and in assay [5] was more than 10 µM in each case.

The values above are taken from ChEMBL document CHEMBL3352359, “Cycloartane triterpenoids and their glycosides from the rhizomes of Cimicifuga foetida” (J Nat Prod, 2014).
